Rows were chosen to be rich in hits. Some 1.7% of all compounds tested hit in one or more screens of this group.
SUMO1 PPI mod – modulators of human SUMO1-mediated protein-protein interactions; SUMO1 binding to a labelled peptide, TR-FRET, 1 h; inhibition, % at 20 µM; 0.33% of 360,000 active; P63165; in the data active = inhibition above about 37%
Target sequence (P63165 whole entry, looked up): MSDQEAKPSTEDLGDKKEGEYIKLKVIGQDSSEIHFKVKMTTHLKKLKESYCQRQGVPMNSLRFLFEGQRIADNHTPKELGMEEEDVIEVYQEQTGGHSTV
STEP block – STEP (human) phosphatase inhibition. P54829. recombinant STEP, OMFP fluorogenic substrate, fluorescence. inhibition, % at 20 µM. 0.25% of 360,000 active;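 active = inhibition at 20 µM, scaled per plate between control wells, above about 37%, limit read from the data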;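 note: 0% = DMSO with enzyme and substrate and 100% = substrate only without enzyme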
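System: STEP (striatal-enriched tyrosine phosphatase) enzyme, cell-free; medium: Bis-Tris pH 6.0 buffer with DTT, detergent; dosing: 20 µM, 1% DMSO; times: reaction 20 min, ambient temperature; detection: fluorescence, 480/540 nm; read-out basis: normalized % inhibition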
Scp1 inh – inhibitors of human Scp-1 phosphatase; 0.88% of 340,000 active; Recombinant Scp1, phosphopeptide, malachite green phosphate absorbance; inhibition, % at 20 µM; Q9GZU7; AID 493091;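 active = inhibition above about 50% at 20 µM, limit read from the data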;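 note: plate controls were DMSO wells with enzyme for no effect and wells lacking enzyme for full effect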
Target sequence (Q9GZU7 76-261 limits assumed): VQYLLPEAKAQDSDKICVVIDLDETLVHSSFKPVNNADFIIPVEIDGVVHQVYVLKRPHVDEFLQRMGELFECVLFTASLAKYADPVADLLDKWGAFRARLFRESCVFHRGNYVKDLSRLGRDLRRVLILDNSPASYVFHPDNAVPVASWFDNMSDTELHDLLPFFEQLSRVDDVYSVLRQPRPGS
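Material – SCP-1 phosphatase catalytic domain, residues 76-261 · Buffer or medium – Acidic Tris acetate buffer with magnesium and detergent · Also added – Phospho 17-mer peptide substrate · Compound – single 20 µM dose, 1% DMSO · Times – 45 min room-temperature reaction, 5 min colour, 30 min stabiliser · Technique – Phosphate-binding colour reagent, absorbance read at 630 nm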
LMPTP block – LMPTP (human) inhibition; inhibition, % at 20 µM; AID 651560; 0.22% of 360,000 active; recombinant LMPTP-A, OMFP fluorogenic substrate, fluorescence intensity; P24666;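 active = compounds that cut the enzyme signal by at least half of the control window in the single-dose screen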;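 note: plate controls were DMSO wells with enzyme plus substrate for no effect and substrate without enzyme for full effect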
Target sequence (P24666 whole entry, looked up): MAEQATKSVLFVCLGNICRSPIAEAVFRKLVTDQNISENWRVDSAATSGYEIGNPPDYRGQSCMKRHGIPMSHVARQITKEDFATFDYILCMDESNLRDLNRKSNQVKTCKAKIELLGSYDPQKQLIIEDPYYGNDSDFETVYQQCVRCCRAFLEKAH
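Material: LMPTP-A; amount: 0.625 nM enzyme; doses: single 20 µM dose; times: reaction 50 min, room temperature, dark; technique: fluorescence intensity of OMFP turnover product; benchmarks: no-enzyme and uninhibited controls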
DNMT1 inh – DNMT1 (human) enzyme inhibition; inhibition (reported as % activation of signal), % at 10 µM; AID 588458; DNMT1 molecular beacon, Hinp1I cleavage, fluorescence; P26358; 0.83% of 360,000 active; in the data active = inhibition above about 50%
Scp1 confirm – Scp-1 (human) inhibition, single-dose confirmed; shares compounds with Scp1 inh; recombinant SCP-1 catalytic domain, phosphate release, malachite green absorbance; inhibition, % at 20 µM; 61% of 2,500 active;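 note: plate controls were DMSO with enzyme for no effect and buffer wells lacking enzyme for full effect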
MG interference – interferes with malachite green readout, flagging false Scp-1 hits; shares compounds with Scp1 inh; Colorimetric interference counterscreen, malachite green absorbance 630 nm; apparent inhibition (interference), % at 20 µM; 2,500 tested, under 10 active;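 note: compounds added after enzyme reaction finished so only phosphate colour detection is probed; plate controls were DMSO wells with completed Scp-1 reaction for no effect and substrate wells lacking enzyme for full effect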
Scp1 DSF – binds human Scp-1, shifting its melting temperature; shares compounds with Scp1 inh; Recombinant SCP1, Sypro Orange thermal shift Tm; thermal shift relative to vanadate control, % at 40 µM; 25% of 1,500 active; AID 540329;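 active = substances whose mean melting-temperature shift, as a percentage of the reference inhibitor's shift, reaches about 5.3%, limit read from the data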;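 note: 0% = Tm of DMSO wells and 100% = Tm with sodium orthovanadate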
Beacon interf DR – beacon fluorescence artifact, dose response counter-screen; AID 602382; shares compounds with DNMT1 inh; IC50, µM; 200 tested, under 10 active; molecular beacon fluorescence, spectral interference counter-screen; call rule not given here
DNMT1 inh conf – confirmation of human DNMT1 inhibitors. 8% of 2,300 active. inhibition, % at 10 µM. shares compounds with DNMT1 inh. DNMT1 molecular beacon HinP1I cleavage, fluorescence. AID 602385;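 active = average inhibition of at least 30% in the single-concentration confirmation test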
DNMT1 interf – beacon fluorescence artifact counter-screen. DNMT1 molecular beacon spectral interference counterscreen, fluorescence 485/520. shares compounds with DNMT1 inh. activation (fluorescence interference), % at 10 µM. 1% of 2,300 active;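 active = activation of at least 30% at 10 µM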;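 note: DNMT1 catalytic domain with a HinP1I cleavage step and a FAM/dabcyl DNA beacon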
Starred values were filed as active, the others as inactive; . = not tested or not shown.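 Rule for the calls, unless noted: active = inhibition of at least 30% at 20 µM; inactive = the rest.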

SMILES	SUMO1 PPI mod	STEP block	Scp1 inh	LMPTP block	DNMT1 inh	Scp1 confirm	MG interference	Scp1 DSF	DNMT1 inh conf	DNMT1 interf	others
O=C(COC(=O)c1cccc(Br)c1)NCc1ccco1	7.0	0.9	55.5*	12.9	87.3*	53.2*	-13.4	0.9	2.0	4.3
Cc1ccc2nc(NC(=O)c3ccc(-c4nc5ccccc5s4)s3)sc2c1	44.3*	37.1	97.5*	43.9	78.2*	82.5*	-8.7	4.6	1.4	-6.7
O=C(COC(=O)Cc1ccc(Cl)cc1)NCc1ccco1	19.1	6.9	81.8*	-0.8	88.2*	71.4*	-4.3	1.9	8.0	2.2
Cc1cc(C)c(C(N)=O)c(SCC(=O)c2cc(C)n(-c3cc(C)on3)c2C)n1	0.5	2.9	-8.1	-1.5	1.9	.	.	.	.	.
Cn1nnnc1NCc1ccccc1F	7.9	-2.1	-4.7	-0.3	2.1	.	.	.	.	.
O=C(COC(=O)/C=C/c1ccco1)Nc1ncc(C(F)(F)F)cc1Cl	-1.7	33.3	76.3*	13.4	70.7*	55.9*	-15.3	6.1*	17.9	2.7
Cc1onc(-c2c(F)cccc2Cl)c1C(=O)Oc1ccccc1	3.9	-0.2	.	0.7	2.6	.	.	.	.	.
Cc1ccc(C(=O)N/C(=C\c2cccs2)C(=O)N2CCN(C)CC2)cc1C	5.4	-0.8	-6.7	-2.7	-1.1	.	.	.	.	.
CCOc1ccccc1/C=C\c1nc(O)c([N+](=O)[O-])c(=O)[nH]1	-17.5	1.2	-10.0	-0.3	2.4	.	.	.	.	.
COc1ccc(C(=O)Nc2cc3c(oc2=O)CCCC3=O)cc1	-13.2	1.1	57.1*	1.5	68.3*	43.7*	-6.2	-1.8	2.3	0.8
CCc1ccc(NC(=O)Cn2cnc3sc(C)c(S(=O)(=O)N4CCOCC4)c3c2=O)cc1	-1.2	-3.4	-10.3	1.2	-0.4	.	.	.	.	.
O=C(CCS(=O)(=O)c1ccc(Br)cc1)NC1CCCC1	-1.6	0.2	75.0*	0.1	56.2*	61.6*	-9.3	-23.2	3.0	2.9
Cc1ccc(S(=O)(=O)c2cc3c(=O)n4ccccc4nc3n(Cc3ccco3)c2=N)cc1	4.3	4.8	65.7*	25.3	69.0*	13.7	5.0	.	1.3	-1.5
COc1ccccc1NC(=O)CCc1nnc2ccc(N3CCCCC3)nn12	-2.8	-2.6	-5.2	-0.5	-0.5	.	.	.	.	.
NS(=O)(=O)c1ccc(-c2ccc(C=C3C(=O)c4ccccc4C3=O)o2)cc1	-4.0	-2.0	-11.3	7.6	-0.1	.	.	.	.	.
O=C(c1cc(-c2ccco2)nc2ccccc12)N1CCN(Cc2ccccc2)CC1	-2.2	3.2	-5.7	0.7	-2.6	.	.	.	.	.
Cc1cc(-c2ccccc2)nc2c(Br)c(C(=O)O)nn12	4.6	12.9	94.8*	1.8	52.3*	61.3*	-19.4	8.2*	1.9	5.5
COC(=O)c1c(NC(=O)COC(=O)c2ccc(NC(=O)CC#N)cc2)sc2c1CCCCC2	70.8*	9.9	75.7*	74.1*	103.5*	71.2*	-10.1	13.9*	27.3	-3.3	Beacon interf DR=>99
Cc1ccc(NC(=O)COc2coc(CN3CCc4ccccc43)cc2=O)cc1Cl	5.8	4.3	59.2*	18.9	59.2*	55.0*	-25.2	1.9	0.9	2.6
